Series [1] can be described thus: Intrinsic clearance in human liver microsome at 2 uM. In kind it is ADME. As to conditions: liver microsomes. A digest of the protocol: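 Stability in liver microsome homogenate, expressed as intrinsic clearance (Clint, µL/min/mg).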
Series [2] in a line: Permeability in Caco-2 cells at 10 uM. Type of series: ADME, cell-based. As to conditions: human, read-out: permeability. In outline: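 Caco-2 cell monolayer; membrane permeation expressed as apparent permeability Papp (10^-6 cm/s).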
Series [3] has as its system MT4. Put plainly: Cytotoxicity against MT4 cells. In kind it is functional. The conditions noted are these: Homo sapiens. In outline:
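Cytotoxicity reported as CC50 (µM).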

The test system of series [4] is Human immunodeficiency virus 1. Put plainly: Antiviral activity against HIV1 in MT4 cells. In kind it is functional, organism-based. The conditions noted are these: Human immunodeficiency virus 1, MT4. In outline: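 HIV-1-infected MT4 cells; antiviral activity reported as EC50 (µM).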
Series [5] deals with Human immunodeficiency virus type 1 protease (Human immunodeficiency virus 1, UniProt Q72874). Put plainly: Inhibition of HIV1 protease.

Usually microsomal CLint stands for a measure of how fast metabolising enzymes remove a compound, apart from limits set by blood flow. In general, CC50 refers to the concentration that lowers cell viability or growth by half. A low value points to harm at low concentration. What is called EC50 is the concentration at which the effect is half-maximal. High values mean weaker potency, low ones greater potency. As usually defined, the Ki is a dissociation constant, usually derived from enzyme kinetics or from competition with a known ligand. Read a high Ki as weaker binding.

SMILES strings stand for the structures.

Regarding `COC(=O)N[C@H](C(=O)NN(Cc1ccc(-c2cccnc2)cc1)C[C@@](O)(Cc1ccccc1)C(=O)N[C@H]1c2ccccc2C[C@H]1O)C(C)(C)C`, the microsomal CLint at 2 µM in series [1] worked out at 154 µL/min/mg. Also, the Papp at 10 µM in series [2] turned out to be 33 ×10⁻⁶ cm/s. The molecule further registered a CC50 in series [3] of over 10 µM. Moreover, a half-maximal effect in series [4] (EC50) was put at 0.18 µM.

In the case of `COC(=O)N[C@H](C(=O)NN(Cc1cccc(-c2cccnc2)c1)C[C@@](O)(Cc1ccccc1)C(=O)N[C@H]1c2ccccc2C[C@H]1O)C(C)(C)C`, the microsomal CLint at 2 µM in series [1] was found to be 190 µL/min/mg. The molecule also displayed a Ki in series [5] of 0.012 µM. For the same molecule, the Papp at 10 µM in series [2] came to 11 ×10⁻⁶ cm/s. Half-maximal cytotoxicity in series [3] (CC50) was put at 6.8 µM. In series [4], this molecule came in with an EC50 of over 10 µM.

The molecule `COC(=O)N[C@H](C(=O)NN(Cc1cccc(C#Cc2ccccn2)c1)C[C@@](O)(Cc1ccccc1)C(=O)N[C@H]1c2ccccc2C[C@H]1O)C(C)(C)C` came in with a Ki in series [5] of 0.022 µM. Further, in series [3], the 50% cytotoxic concentration (CC50) is over 10 µM. This molecule also returned an EC50 in series [4] of over 10 µM.

Take `COC(=O)N[C@H](C(=O)NN(Cc1cccc(/C=C/c2ccccc2)c1)C[C@@](O)(Cc1ccccc1)C(=O)N[C@H]1c2ccccc2C[C@H]1O)C(C)(C)C`: the Ki in series [5] worked out at 0.014 µM. This molecule also came in with a 50% cytotoxic concentration (CC50) in series [3] of over 10 µM. This molecule also returned an EC50 in series [4] of over 10 µM.

In turn, `COC(=O)N[C@H](C(=O)NN(Cc1ccc(/C=C/c2ccccc2)cc1)C[C@@](O)(Cc1ccccc1)C(=O)N[C@H]1c2ccccc2C[C@H]1O)C(C)(C)C` came in with a half-maximal cytotoxic concentration (CC50) in series [3] of over 10 µM. In addition, the concentration for a half-maximal effect (EC50) in series [4] is over 10 µM.

In series [5], `COC(=O)N[C@H](C(=O)NN(Cc1cccc(C#Cc2ccccc2)c1)C[C@@](O)(Cc1ccccc1)C(=O)N[C@H]1c2ccccc2C[C@H]1O)C(C)(C)C` had an inhibitory constant (Ki) of 0.023 µM. In series [3], this molecule yielded a CC50 of over 10 µM. For the same molecule, the 50% effective concentration (EC50) in series [4] is over 10 µM.

`COC(=O)N[C@H](C(=O)NN(Cc1ccc(-c2ccc3c(c2)OCO3)cc1)C[C@@](O)(Cc1ccccc1)C(=O)N[C@H]1c2ccccc2C[C@H]1O)C(C)(C)C`: the Ki in series [5] amounted to 0.011 µM. In series [3], this molecule returned a cytotoxic concentration (CC50) of over 10 µM. Moreover, the EC50 in series [4] is 1 µM.

With `COC(=O)N[C@H](C(=O)NN(Cc1ccc(-c2cc3ccccc3s2)cc1)C[C@@](O)(Cc1ccccc1)C(=O)N[C@H]1c2ccccc2C[C@H]1O)C(C)(C)C`, the CC50 in series [3] is over 10 µM. Further, the EC50 in series [4] is over 10 µM.

The molecule `COC(=O)N[C@H](C(=O)NN(Cc1cccc(-c2ccncc2)c1)C[C@@](O)(Cc1ccccc1)C(=O)N[C@H]1c2ccccc2C[C@H]1O)C(C)(C)C` displayed an inhibition constant Ki in series [5] of 0.093 µM. This molecule yielded a CC50 in series [3] of over 10 µM. Further, in series [4], it took 2 µM to reach a half-maximal effect (EC50).

Regarding `COC(=O)N[C@H](C(=O)NN(Cc1ccc(-c2ccncc2)cc1)C[C@@](O)(Cc1ccccc1)C(=O)N[C@H]1c2ccccc2C[C@H]1O)C(C)(C)C`, in series [3], the cytotoxic concentration (CC50) is over 10 µM. Besides, in series [4], it took 0.22 µM to reach a half-maximal effect (EC50).

In series [5], `COC(=O)N[C@H](C(=O)NN(Cc1cccc(-c2ccccc2)c1)C[C@@](O)(Cc1ccccc1)C(=O)N[C@H]1c2ccccc2C[C@H]1O)C(C)(C)C` displayed a Ki of 0.023 µM. The molecule further came in with a 50% cytotoxic concentration (CC50) in series [3] of over 10 µM. In series [4], this molecule yielded a concentration for a half-maximal effect (EC50) of over 10 µM.

On to `COC(=O)N[C@H](C(=O)NN(Cc1ccc(C#Cc2ccccn2)cc1)C[C@@](O)(Cc1ccccc1)C(=O)N[C@H]1c2ccccc2C[C@H]1O)C(C)(C)C`, for which the Ki in series [5] turned out to be 0.009 µM. In series [3], this molecule returned a CC50 of 4.9 µM. Moreover, a half-maximal effect in series [4] (EC50) was put at 1 µM.

In series [5], `COC(=O)N[C@H](C(=O)NN(Cc1ccc(-c2c(C)noc2C)cc1)C[C@@](O)(Cc1ccccc1)C(=O)N[C@H]1c2ccccc2C[C@H]1O)C(C)(C)C` came in with a Ki of 0.0038 µM. Besides, the CC50 in series [3] was over 10 µM. This molecule also displayed an EC50 in series [4] of 1.1 µM.

As to `COC(=O)N[C@H](C(=O)NN(Cc1ccc(Br)cc1)C[C@@](O)(Cc1ccccc1)C(=O)N[C@H]1c2ccccc2C[C@H]1O)C(C)(C)C`, the CC50 in series [3] was over 10 µM. Further, the EC50 in series [4] was 1.1 µM.

Regarding `COC(=O)N[C@H](C(=O)NN(Cc1ccc(C#Cc2ccccc2)cc1)C[C@@](O)(Cc1ccccc1)C(=O)N[C@H]1c2ccccc2C[C@H]1O)C(C)(C)C`, the affinity in series [5] corresponds to a Ki of 0.015 µM. Moreover, the CC50 in series [3] was over 10 µM. In addition, in series [4], the EC50 was over 10 µM.

In turn, `COC(=O)N[C@H](C(=O)NN(Cc1ccc(C#Cc2cccnc2)cc1)C[C@@](O)(Cc1ccccc1)C(=O)N[C@H]1c2ccccc2C[C@H]1O)C(C)(C)C` yielded a Ki in series [5] of 0.0078 µM. Also, the 50% cytotoxic concentration (CC50) in series [3] was over 10 µM. In series [4], the EC50 was found to be 0.75 µM.

`COC(=O)N[C@H](C(=O)NN(Cc1ccc(-c2ccccc2)cc1)C[C@@](O)(Cc1ccccc1)C(=O)N[C@H]1c2ccccc2C[C@H]1O)C(C)(C)C`: the half-maximal cytotoxic concentration (CC50) in series [3] was over 10 µM. Further, in series [4], the EC50 came out at 0.7 µM.

Turning to `COC(=O)N[C@H](C(=O)NN(Cc1ccc(-c2cnccn2)cc1)C[C@@](O)(Cc1ccccc1)C(=O)N[C@H]1c2ccccc2C[C@H]1O)C(C)(C)C`, the inhibition constant (Ki) in series [5] came out at 0.0021 µM. The molecule further displayed a CC50 in series [3] of 7.8 µM. For the same molecule, in series [4], a half-maximal response (EC50) required 1 µM.

`COC(=O)N[C@H](C(=O)NN(Cc1ccc(-c2ccccn2)cc1)C[C@@](O)(Cc1ccccc1)C(=O)N[C@H]1c2ccccc2C[C@H]1O)C(C)(C)C` showed a CC50 in series [3] of over 10 µM. This molecule also displayed an EC50 in series [4] of 0.9 µM.

In the case of `COC(=O)N[C@H](C(=O)NN(Cc1cccc(-c2ccccn2)c1)C[C@@](O)(Cc1ccccc1)C(=O)N[C@H]1c2ccccc2C[C@H]1O)C(C)(C)C`, in series [5], the inhibition constant Ki is 0.015 µM. The molecule further registered a CC50 in series [3] of 4.4 µM. In series [4], the half-maximal effective concentration (EC50) is over 10 µM.

For the molecule `COC(=O)N[C@H](C(=O)NN(Cc1cccc(C#Cc2cccnc2)c1)C[C@@](O)(Cc1ccccc1)C(=O)N[C@H]1c2ccccc2C[C@H]1O)C(C)(C)C`, the affinity in series [5], expressed as Ki, was 0.018 µM. Further, in series [3], the CC50 is over 10 µM. The molecule further showed an EC50 in series [4] of over 10 µM.

Take `COC(=O)N[C@H](C(=O)NN(Cc1cccc(Br)c1)C[C@@](O)(Cc1ccccc1)C(=O)N[C@H]1c2ccccc2C[C@H]1O)C(C)(C)C`: the Ki in series [5] came to 0.018 µM. In series [3], this molecule showed a CC50 of over 10 µM. Moreover, it took 3.3 µM to reach a half-maximal effect in series [4] (EC50).

(Values after ChEMBL document CHEMBL1146056, “Microwave-accelerated synthesis of P1'-extended HIV-1 protease inhibitors encompassing a tertiary alcohol in the transition-state mimicking scaffold” (J Med Chem, 2006).)
